In article PMC6445238 (Drug Design, Development and Therapy, 2019):

Assay: MAD study, safety and tolerability
Format: in vivo, human
Settings: for Erythema of eyelid, number of subjects (%) / Erythema, number of subjects (%) / Headache, number of subjects (%) / Hyperbilirubinemia, number of subjects (%) / Hyperhidrosis, number of subjects (%) / Hypoesthesia, number of subjects (%) / Insomnia, number of subjects (%) / Muscle hemorrhage, number of subjects (%) / Musculoskeletal stiffness, number of subjects (%) / Nausea, number of subjects (%) / Neck pain, number of subjects (%) / Oropharyngeal pain, number of subjects (%) / Subjects with any TEAEs, number of subjects (%) / Vomiting, number of subjects (%) / Abdominal discomfort, number of subjects (%) / Abdominal pain, number of subjects (%) / Anxiety, number of subjects (%) / Back pain, number of subjects (%) / Diarrhea, number of subjects (%) / Dizziness, number of subjects (%) / Epistaxis, number of subjects (%): N=6
Procedure, shortened: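 MAD cohorts were 6 active and 2 placebo healthy males, dosed once daily for 7 days, confined day −1 to day 8, with follow-up on day 14. Safety was monitored by vital signs, clinical labs, 12-lead ECG, physical exams, and AEs reported by subjects or observed by investigators. AEs were coded with MedDRA 19.1. Counts are given as subjects with AEs, % of the safety population. Placebo subjects were pooled.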

Structure (SMILES): Cc1nn(Cc2ccc(Br)cc2)c(C)c1NC(=O)CSc1ccccc1 [KM-819]
- Erythema of eyelid, number of subjects (%) (100 mg QD 7 days, young): 0
- Erythema, number of subjects (%) (100 mg QD 7 days, young): 0
- Headache, number of subjects (%) (100 mg QD 7 days, young): 1 (16.7)
- Hyperbilirubinemia, number of subjects (%) (100 mg QD 7 days, young): 0
- Hyperhidrosis, number of subjects (%) (100 mg QD 7 days, young): 0
- Hypoesthesia, number of subjects (%) (100 mg QD 7 days, young): 0
- Insomnia, number of subjects (%) (100 mg QD 7 days, young): 0
- Muscle hemorrhage, number of subjects (%) (100 mg QD 7 days, young): 0
- Musculoskeletal stiffness, number of subjects (%) (100 mg QD 7 days, young): 0
- Nausea, number of subjects (%) (100 mg QD 7 days, young): 1 (16.7)
- Neck pain, number of subjects (%) (100 mg QD 7 days, young): 0
- Oropharyngeal pain, number of subjects (%) (100 mg QD 7 days, young): 0
- Subjects with any TEAEs, number of subjects (%) (100 mg QD 7 days, young): 4 (66.7)
- Vomiting, number of subjects (%) (100 mg QD 7 days, young): 0
- Abdominal discomfort, number of subjects (%) (200 mg QD 7 days, elderly): 0
- Abdominal pain, number of subjects (%) (200 mg QD 7 days, elderly): 1 (16.7)
- Anxiety, number of subjects (%) (200 mg QD 7 days, elderly): 0
- Back pain, number of subjects (%) (200 mg QD 7 days, elderly): 2 (33.3)
- Diarrhea, number of subjects (%) (200 mg QD 7 days, elderly): 1 (16.7)
- Dizziness, number of subjects (%) (200 mg QD 7 days, elderly): 0
- Epistaxis, number of subjects (%) (200 mg QD 7 days, elderly): 0
- Erythema of eyelid, number of subjects (%) (200 mg QD 7 days, elderly): 0
- Erythema, number of subjects (%) (200 mg QD 7 days, elderly): 0
- Headache, number of subjects (%) (200 mg QD 7 days, elderly): 1 (16.7)
- Hyperbilirubinemia, number of subjects (%) (200 mg QD 7 days, elderly): 0
- Hyperhidrosis, number of subjects (%) (200 mg QD 7 days, elderly): 0
- Hypoesthesia, number of subjects (%) (200 mg QD 7 days, elderly): 0
- Insomnia, number of subjects (%) (200 mg QD 7 days, elderly): 1 (16.7)
- Muscle hemorrhage, number of subjects (%) (200 mg QD 7 days, elderly): 1 (16.7)
- Musculoskeletal stiffness, number of subjects (%) (200 mg QD 7 days, elderly): 0
- Nausea, number of subjects (%) (200 mg QD 7 days, elderly): 0
- Neck pain, number of subjects (%) (200 mg QD 7 days, elderly): 1 (16.7)
- Oropharyngeal pain, number of subjects (%) (200 mg QD 7 days, elderly): 0
- Subjects with any TEAEs, number of subjects (%) (200 mg QD 7 days, elderly): 3 (50.0)
- Vomiting, number of subjects (%) (200 mg QD 7 days, elderly): 0
- Abdominal discomfort, number of subjects (%) (200 mg QD 7 days, young): 1 (16.7)
- Abdominal pain, number of subjects (%) (200 mg QD 7 days, young): 0
- Anxiety, number of subjects (%) (200 mg QD 7 days, young): 0
- Back pain, number of subjects (%) (200 mg QD 7 days, young): 1 (16.7)
- Diarrhea, number of subjects (%) (200 mg QD 7 days, young): 0
- Dizziness, number of subjects (%) (200 mg QD 7 days, young): 2 (33.3)
- Epistaxis, number of subjects (%) (200 mg QD 7 days, young): 0
- Erythema of eyelid, number of subjects (%) (200 mg QD 7 days, young): 0
- Erythema, number of subjects (%) (200 mg QD 7 days, young): 0
- Headache, number of subjects (%) (200 mg QD 7 days, young): 5 (83.3)
- Hyperbilirubinemia, number of subjects (%) (200 mg QD 7 days, young): 1 (16.7)
- Hyperhidrosis, number of subjects (%) (200 mg QD 7 days, young): 0
- Hypoesthesia, number of subjects (%) (200 mg QD 7 days, young): 2 (33.3)
- Insomnia, number of subjects (%) (200 mg QD 7 days, young): 0
- Muscle hemorrhage, number of subjects (%) (200 mg QD 7 days, young): 0
- Musculoskeletal stiffness, number of subjects (%) (200 mg QD 7 days, young): 1 (16.7)
- Nausea, number of subjects (%) (200 mg QD 7 days, young): 4 (66.7)
- Neck pain, number of subjects (%) (200 mg QD 7 days, young): 0
- Oropharyngeal pain, number of subjects (%) (200 mg QD 7 days, young): 1 (16.7)
- Subjects with any TEAEs, number of subjects (%) (200 mg QD 7 days, young): 5 (83.3)
- Vomiting, number of subjects (%) (200 mg QD 7 days, young): 4 (66.7)
- Abdominal discomfort, number of subjects (%) (400 mg QD 7 days, young): 0
- Abdominal pain, number of subjects (%) (400 mg QD 7 days, young): 0
- Anxiety, number of subjects (%) (400 mg QD 7 days, young): 0
- Back pain, number of subjects (%) (400 mg QD 7 days, young): 1 (16.7)
- Diarrhea, number of subjects (%) (400 mg QD 7 days, young): 0
- Dizziness, number of subjects (%) (400 mg QD 7 days, young): 0
- Epistaxis, number of subjects (%) (400 mg QD 7 days, young): 1 (16.7)
- Erythema of eyelid, number of subjects (%) (400 mg QD 7 days, young): 1 (16.7)
- Erythema, number of subjects (%) (400 mg QD 7 days, young): 0
- Headache, number of subjects (%) (400 mg QD 7 days, young): 4 (66.7)
- Hyperbilirubinemia, number of subjects (%) (400 mg QD 7 days, young): 0
- Hyperhidrosis, number of subjects (%) (400 mg QD 7 days, young): 1 (16.7)
- Hypoesthesia, number of subjects (%) (400 mg QD 7 days, young): 0
- Insomnia, number of subjects (%) (400 mg QD 7 days, young): 0
- Muscle hemorrhage, number of subjects (%) (400 mg QD 7 days, young): 0
- Musculoskeletal stiffness, number of subjects (%) (400 mg QD 7 days, young): 1 (16.7)
- Nausea, number of subjects (%) (400 mg QD 7 days, young): 0
- Neck pain, number of subjects (%) (400 mg QD 7 days, young): 0
- Oropharyngeal pain, number of subjects (%) (400 mg QD 7 days, young): 0
- Subjects with any TEAEs, number of subjects (%) (400 mg QD 7 days, young): 5 (83.3)
- Vomiting, number of subjects (%) (400 mg QD 7 days, young): 0
- subjects withdrawn due to AEs (MAD, headache): 2
- serious adverse events (SAEs) reported (MAD, headache, considered unlikely related to KM-819): 1
